This passage reports Uptake, EC50 and RP results from ChEMBL document CHEMBL1128475, “Synthesis, pharmacologic activity, and structure-activity relationships of a series of propafenone-related modulators of multidrug resistance” (1995).

The subject of experiment [1] is CCRF-CEM. The experiment is described as follows: The percentage uptake of [3H]daunomycin in resistant CCRF-CEM vcr 100 cells to sensitive CCRF-CEM cells in presence of the compound. It counts as functional, cell-based. Conditions: Homo sapiens. A digest of the protocol:
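Rapid-centrifugation uptake. Resistant CCRF-CEM vcr 100 and sensitive CCRF-CEM cells at 5×10^6 cells/mL in RPMI 1640 with 2% FCS. Modifier (final 5 μM, from 100× DMSO stock) added 10 min before [3H]daunomycin (0.4 μCi/mL; total daunomycin final 1 μmol/L). Sampled at 0–60 min, spun through phthalate oil, pellets solubilized in NaOH/SDS, counted by LSC. Expressed as % of sensitive-cell uptake.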

The test system of experiment [2] is CCRF-CEM. The experiment is described as follows: The effective dose was measured against P-glycoprotein expressing CCRF-CEM cells in the presence of […]. The format is functional. Conditions: Homo sapiens, read-out: ED50 (the source's name). A digest of the protocol:
(§1)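 CCRF-CEM vcr 100 cells (selected stepwise in vincristine; kept in 100 ng/mL vincristine until 1 week before use), RPMI 1640 with 10% FCS. Cytotoxicity of daunomycin or etoposide by MTT reduction, formazan dissolved in 2-propanol/0.04 N HCl, absorbance read. Modifier at 5 μM; six toxin concentrations, triplicate points, ED50 estimated. Reversion potency = toxin ED50 without/with modifier.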

Experiment [3] relates to CCRF-CEM. Briefly: The effective dose was measured against P-glycoprotein expressing CCRF-CEM cells in the presence of 5 uM etoposide. The format is functional. Conditions: Homo sapiens, read-out: ED50 (the source's name). A digest of the protocol: as §1
Experiment [4] relates to CCRF-CEM. The experiment is described as follows: The reversion potency of compound was measured against P-glycoprotein expressing CCRF-CEM cells and expressed as the ratio of ED50 in the absence and presence […]. It counts as functional, Homo sapiens.
Experiment [5] deals with CCRF-CEM. Briefly: The chemosensitizing effect was measured against P-glycoprotein expressing CCRF-CEM cells in the presence of […]. The format is functional. Conditions: Homo sapiens, read-out: ED50 (the source's name). Summed up: as §1
In experiment [6] the test system is CCRF-CEM. Briefly: The reversion potency of compound was measured against P-glycoprotein expressing CCRF-CEM cells and expressed as the ratio of ED50 in the absence and presence of etoposide. It counts as functional, Homo sapiens. A digest of the protocol:
as §1

As for `COc1ccc(CCN(C)CCCC(C#N)(c2ccc(OC)c(OC)c2)C(C)C)cc1OC` (stereo not given), in the experiment on CCRF-CEM [1], the Uptake is 79%. Further, the EC50 in the experiment on CCRF-CEM [2] amounted to 45 nM; in the experiment on CCRF-CEM [3] it was 3400 nM.
Regarding `COc1ccc(N2CCN(CC(O)COc3ccccc3C(=O)CCc3ccccc3)CC2)cc1` (stereo not given), the RP amounted to 42 with CCRF-CEM [4] and 3.7 in the experiment on CCRF-CEM [6]. In addition, the Uptake in the experiment on CCRF-CEM [1] was 96%. Further, the EC50 in the experiment on CCRF-CEM [3] is 948 nM; with CCRF-CEM [5], 33 nM.
On to `CCCNCC(O)COc1ccccc1C(=O)CCc1ccccc1` (stereo not given) [PROPAFENONE], for which the RP in the experiment on CCRF-CEM [4] is given as 16. The Uptake in the experiment with CCRF-CEM [1] is 65%. Moreover, in the experiment with CCRF-CEM [5], the EC50 was 88 nM.
In the case of `O=C(CCc1ccccc1)c1ccccc1OCC(O)CN1CCCCC1` (stereo not given), the RP was found to be 30 with CCRF-CEM [4] and 1.1 in the experiment with CCRF-CEM [6]. Moreover, the Uptake in the experiment on CCRF-CEM [1] was determined as 83%. In addition, the EC50 in the experiment with CCRF-CEM [3] turned out to be 3300 nM; in the experiment with CCRF-CEM [5] it was 46 nM.
`O=C(CCc1ccccc1)c1ccccc1OCC(O)CN1CCN(c2ccc(F)cc2)CC1` (stereo not given): the RP was 34 with CCRF-CEM [4] and 3.4 with CCRF-CEM [6]. Also, in the experiment with CCRF-CEM [1], the Uptake is 92%. For the same molecule, the values for the EC50 with CCRF-CEM [3] and in the experiment on CCRF-CEM [5] were 1020 nM and 41 nM, respectively.
Consider `O=C(CCc1ccccc1)c1ccccc1OCC(O)CN1CCOCC1` (stereo not given), for which the RP in the experiment on CCRF-CEM [4] was found to be 4. Also, the EC50 in the experiment with CCRF-CEM [5] was found to be 359 nM.
As to `CCN(CC)CC(O)COc1ccccc1C(=O)CCc1ccccc1` (stereo not given), the RP with CCRF-CEM [4] was 12. In addition, in the experiment on CCRF-CEM [1], the Uptake came to 68%. The results for the EC50 in the experiment on CCRF-CEM [3] and in the experiment on CCRF-CEM [5] were 3400 nM and 115 nM, respectively.
Turning to `Cc1ccccc1N1CCN(CC(O)COc2ccccc2C(=O)CCc2ccccc2)CC1` (stereo not given), the RP came out at 33 in the experiment with CCRF-CEM [4] and 5.4 in the experiment with CCRF-CEM [6]. In addition, the Uptake in the experiment on CCRF-CEM [1] is 96%. Besides, the values for the EC50 in the experiment with CCRF-CEM [3] and with CCRF-CEM [5] were 648 nM and 43 nM, respectively.
On to `CCCNCC(O)c1oc2ccccc2c1CCc1ccccc1` (stereo not given), for which the RP in the experiment on CCRF-CEM [4] is recorded as 7. Further, the EC50 with CCRF-CEM [5] worked out at 198 nM.
For `CCN(CC)CC(O)COc1ccccc1C(=O)c1ccccc1` (stereo not given), in that order: 9 and 150 nM.
Consider `CC(=O)c1ccccc1OCC(O)CN1CCCCC1` (stereo not given), for which, in the experiment on CCRF-CEM [4], the RP was found to be 2. Besides, the EC50 in the experiment on CCRF-CEM [5] turned out to be 770 nM.
On to `CCCN(C)CC(O)COc1ccccc1C(=O)CCc1ccccc1` (stereo not given), for which the RP in the experiment with CCRF-CEM [4] is 26. In addition, the EC50 in the experiment on CCRF-CEM [5] stood at 55 nM.
Regarding `CC(C)N(CC(O)COc1ccccc1C(=O)CCc1ccccc1)C(C)C` (stereo not given), in the experiment with CCRF-CEM [4], the RP was found to be 22. In the experiment with CCRF-CEM [1], the Uptake came out at 82%. Besides, in the experiment on CCRF-CEM [5], the EC50 is 65 nM.
Turning to `O=C(CCc1ccccc1)c1ccccc1OCC(O)CN1CCCC1` (stereo not given), the RP with CCRF-CEM [4] was determined as 20. For the same molecule, the EC50 in the experiment on CCRF-CEM [5] came out at 70 nM.
